Reference: ChEMBL document CHEMBL1208671, “Small structural changes of pentacyclic lupane type triterpenoid derivatives lead to significant differences in their anticancer properties” (Eur J Med Chem, 2010)
Calls of active or inactive are those of the source. The calls are words filed in the database; no cut-off is given here.

Columns and labels:
A549 = assay: Cytotoxicity against human A549 cells after 96 hrs by SRB colorimetric assay; type: functional, cell-based; details: A549, 96 h
In short: (§1)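 Cells kept as monolayers in RPMI 1640 with 10 % heat-inactivated FBS and 1 % penicillin/streptomycin, 37°C, 5 % CO2, seeded at optimal density. Exponentially growing cells exposed to compound for 96 h, fixed with 10 % TCA, stained with sulforhodamine B for 30 min, washed with 1 % acetic acid, bound dye dissolved in 10 mM Tris base, OD read at 570 nm. IC50 estimated from semi-log dose-response curves versus untreated controls.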

[1] = Cytotoxicity against human A253 cells after 96 hrs by SRB colorimetric assay; type: functional, cell-based; details: A253, 96 h; in short: as §1
A-431 = assay: Cytotoxicity against human A431 cells after 96 hrs by SRB colorimetric assay; type: functional, cell-based; details: A-431, 96 h; in short: as §1
HT-29 [2] = assay: Cytotoxicity against human HT-29 cells after 96 hrs by SRB colorimetric assay; type: functional, cell-based; details: HT-29, 96 h; in short: as §1
[3] = Cytotoxicity against human 518A2 cells after 96 hrs by SRB colorimetric assay; type: functional, cell-based; details: 518A2, 96 h; in short: as §1
MCF7 = assay: Cytotoxicity against human MCF7 cells after 96 hrs by SRB colorimetric assay; type: functional, cell-based; details: MCF7, 96 h; in short: as §1
A2780 = assay: Cytotoxicity against human A2780 cells after 96 hrs by SRB colorimetric assay; type: functional, cell-based; details: A2780, 96 h; in short: as §1
SW-1736 = assay: Cytotoxicity against human SW1736 cells after 96 hrs by SRB colorimetric assay; type: functional, cell-based; details: SW-1736, 96 h; in short: as §1
HT-29 [4] = assay: Induction of apoptosis in human HT-29 cells at IC90 concentration after 48 hrs using annexin V and propidium iodide staining by FACS analysis relative to control; type: functional
HT-29 [5] = assay: Induction of apoptosis in human HT-29 cells assessed as upregulation of caspase 3 activity at IC90 concentration after 24 hrs; type: functional, cell-based
In short: (§2)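 HT-29 monolayers were kept in RPMI 1640 with 10 % heat-inactivated FBS and 1 % penicillin/streptomycin at 37°C in 5 % CO2. Cells were exposed to the test agent, and caspase-2, -3, -8 and -9 activities were measured after 2, 6 and 24 h.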

HT-29 [6] = assay: Induction of apoptosis in human HT-29 cells assessed as upregulation of caspase 3 activity at IC90 concentration after 2 hrs; type: functional, cell-based; in short: as §2
HT-29 [7] = assay: Induction of apoptosis in human HT-29 cells assessed as upregulation of caspase 8 activity at IC90 concentration after 2 hrs; type: functional, cell-based; in short: as §2
HT-29 [8] = assay: Cell cycle arrest in human HT-29 cells assessed as accumulation at S phase at IC90 concentration after 24 hrs using propidium iodide staining by flow cytometry; type: functional
In short: (§3)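 Exponentially growing cells were exposed to the IC90 concentration for 24 and 48 h. Cell-cycle phase distribution, including the sub-G1 apoptotic peak, was compared with untreated controls at each time.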

HT-29 [9] = assay: Induction of apoptosis in human HT-29 cells assessed as programmed cell death at IC90 concentration after 24 hrs by trypan blue exclusion test; type: functional, cell-based
In short: (§4)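 RPMI 1640 cultures (10 % heat-inactivated FBS, 37°C, 5 % CO2) were exposed to the IC90 concentration for 24 h. For trypan blue exclusion, cells excluding the dye were scored as viable or early apoptotic and blue cells as necrotic. DNA was run on agarose gels, where internucleosomal laddering (180 bp multiples) indicates apoptosis and a smear indicates necrosis.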

HT-29 [10] = assay: Induction of apoptosis in human HT-29 cells assessed as upregulation of caspase 8 activity at IC90 concentration after 24 hrs; type: functional, cell-based; in short: as §2
HT-29 [11] = assay: Cell cycle arrest in human HT-29 cells assessed as accumulation at G1 phase at IC90 concentration after 48 hrs using propidium iodide staining by flow cytometry; type: functional; in short: as §3
HT-29 [12] = assay: Induction of apoptosis in human HT-29 cells assessed as upregulation of caspase 2 activity at IC90 concentration after 6 hrs; type: functional, cell-based; in short: as §2
HT-29 [13] = assay: Cell cycle arrest in human HT-29 cells assessed as accumulation at G1 phase at IC90 concentration after 24 hrs using propidium iodide staining by flow cytometry; type: functional; in short: as §3
HT-29 [14] = assay: Induction of apoptosis in human HT-29 cells assessed as upregulation of caspase 9 activity at IC90 concentration after 24 hrs; type: functional, cell-based; in short: as §2
HT-29 [15] = assay: Cell cycle arrest in human HT-29 cells assessed as accumulation at G2/M phase at IC90 concentration after 24 hrs using propidium iodide staining by flow cytometry; type: functional; in short: as §3
HT-29 [16] = assay: Induction of apoptosis in human HT-29 cells assessed as upregulation of caspase 9 activity at IC90 concentration after 2 hrs; type: functional, cell-based; in short: as §2
HT-29 [17] = assay: Induction of apoptosis in human HT-29 cells assessed as upregulation of caspase 2 activity at IC90 concentration after 24 hrs; type: functional, cell-based; in short: as §2
HT-29 [18] = assay: Cell cycle arrest in human HT-29 cells assessed as accumulation at subG1 phase at IC90 concentration after 48 hrs using propidium iodide staining by flow cytometry; type: functional; in short: as §3
HT-29 [19] = assay: Induction of apoptosis in human HT-29 cells assessed as upregulation of caspase 2 activity at IC90 concentration after 2 hrs; type: functional, cell-based; in short: as §2
HT-29 [20] = assay: Cell cycle arrest in human HT-29 cells assessed as accumulation at subG1 phase at IC90 concentration after 24 hrs using propidium iodide staining by flow cytometry; type: functional; in short: as §3
HT-29 [21] = assay: Cell cycle arrest in human HT-29 cells assessed as accumulation at S phase at IC90 concentration after 48 hrs using propidium iodide staining by flow cytometry; type: functional; in short: as §3
HT-29 [22] = assay: Cell cycle arrest in human HT-29 cells assessed as accumulation at G2/M phase at IC90 concentration after 48 hrs using propidium iodide staining by flow cytometry; type: functional; in short: as §3
HT-29 [23] = assay: Induction of apoptosis in human HT-29 cells assessed as DNA fragmentation at IC90 concentration after 24 hrs using ethidium bromide staining by DNA gel electrophoresis; type: functional, cell-based; in short: as §4
HT-29 [24] = assay: Induction of apoptosis in human HT-29 cells assessed as upregulation of caspase 3 activity at IC90 concentration after 6 hrs; type: functional, cell-based; in short: as §2
HT-29 [25] = assay: Induction of apoptosis in human HT-29 cells assessed as upregulation of caspase 8 activity at IC90 concentration after 6 hrs; type: functional, cell-based; in short: as §2
HT-29 [26] = assay: Induction of apoptosis in human HT-29 cells assessed as upregulation of caspase 9 activity at IC90 concentration after 6 hrs; type: functional, cell-based; in short: as §2

SMILES | IC50 (A549) [µM] | IC50 [1] [µM] | IC50 (A-431) [µM] | IC50 (HT-29 [2]) [µM] | IC50 [3] [µM] | IC50 (MCF7) [µM] | IC50 (A2780) [µM] | IC50 (SW-1736) [µM] | Activity (HT-29 [4]) | Activity (HT-29 [23]) | also measured
C=C(C)[C@@H]1CC[C@]2(C(=O)O)CC[C@]3(C)[C@H](CC[C@@H]4[C@@]5(C)CCC(=O)C(C)(C)[C@@H]5CC[C@]43C)[C@@H]12 [BETUNOLIC ACID] | 10.1 | 10.1 | 3.26 | 10 | 10.4 | 10.4 | 2.98 | 3.05 |  |  | 
C=C(C)[C@@H]1CC[C@]2(C(=O)OCC(N)(CO)CO)CC[C@]3(C)[C@H](CC[C@@H]4[C@@]5(C)CC[C@H](OC(C)=O)C(C)(C)[C@@H]5CC[C@]43C)[C@@H]12 | 3.44 | 2.02 | 2.54 | 2.45 | 2.87 | 2.76 | 3.62 | 3.73 | 20% | Active | Activity (HT-29 [5]): inactive; Activity (HT-29 [6]): inactive; Activity (HT-29 [7]): inactive; Activity (HT-29 [8]): 19.83%; Activity (HT-29 [9]): Active; Activity (HT-29 [10]): inactive; Activity (HT-29 [11]): 18.07%; Activity (HT-29 [12]): Active; Activity (HT-29 [13]): 38.41%; Activity (HT-29 [14]): inactive; Activity (HT-29 [15]): 16.39%; Activity (HT-29 [16]): inactive; Activity (HT-29 [17]): inactive; Activity (HT-29 [18]): 60.66%; Activity (HT-29 [19]): inactive; Activity (HT-29 [20]): 25.11%; Activity (HT-29 [21]): 13.85%; Activity (HT-29 [22]): 7.6%
C=C(C)[C@@H]1CC[C@]2(C(=O)OCC(CO)CO)CC[C@]3(C)[C@H](CC[C@@H]4[C@@]5(C)CC[C@H](O)C(C)(C)[C@@H]5CC[C@]43C)[C@@H]12 | > 100 | > 100 | > 100 | > 100 | > 100 | > 100 | > 100 | > 100 |  |  | 
C=C(C)[C@@H]1CC[C@]2(C(=O)O)CC[C@]3(C)[C@H](CC[C@@H]4[C@@]5(C)CC[C@H](OC(C)=O)C(C)(C)[C@@H]5CC[C@]43C)[C@@H]12 | 6.73 | 11.8 | 10.7 | 16.1 | 4.65 | 11.1 | 19 | 7.3 |  |  | 
C=C(C)[C@@H]1CC[C@]2(C(=O)NC(CO)(CO)CO)CC[C@]3(C)[C@H](CC[C@@H]4[C@@]5(C)CC[C@H](OC(C)=O)C(C)(C)[C@@H]5CC[C@]43C)[C@@H]12 | 30.5 | 29.5 | 10.3 | 10 | 29.6 | 29.4 | 10.1 | 10.2 |  |  | 
C=C(C)[C@@H]1CC[C@]2(C(=O)O)CC[C@]3(C)[C@H](CC[C@@H]4[C@@]5(C)CC[C@H](O)C(C)(C)[C@@H]5CC[C@]43C)[C@@H]12 |  |  |  |  |  |  |  |  | Active | Active | 
C=C(C)[C@@H]1CC[C@]2(C(=O)OCC(N)(CO)CO)CC[C@]3(C)[C@H](CC[C@@H]4[C@@]5(C)CC[C@H](O)C(C)(C)[C@@H]5CC[C@]43C)[C@@H]12 | > 100 | > 100 | 3.61 | 8.9 | > 100 | > 100 | 3.46 | > 100 |  |  | 
C=C(C)[C@@H]1CC[C@]2(C(=O)NC(CO)(CO)CO)CC[C@]3(C)[C@H](CC[C@@H]4[C@@]5(C)CC[C@H](O)C(C)(C)[C@@H]5CC[C@]43C)[C@@H]12 | > 100 | > 100 | > 100 | > 100 | > 100 | > 100 | > 100 | > 100 |  |  | 
C=C(C)[C@@H]1CC[C@]2(C(=O)OCC(N)(CO)CO)CC[C@]3(C)[C@H](CC[C@@H]4[C@@]5(C)CCC(=O)C(C)(C)[C@@H]5CC[C@]43C)[C@@H]12 | 10.8 | 10.5 | 10.1 | 9.44 | 10.8 | 10.6 | 10 | 10.1 | 20% | Active | Activity (HT-29 [9]): Active; Activity (HT-29 [10]): inactive; Activity (HT-29 [11]): inactive; Activity (HT-29 [12]): inactive; Activity (HT-29 [14]): inactive; Activity (HT-29 [24]): inactive; Activity (HT-29 [25]): inactive; Activity (HT-29 [17]): inactive; Activity (HT-29 [18]): inactive; Activity (HT-29 [26]): inactive; Activity (HT-29 [19]): Active; Activity (HT-29 [21]): inactive; Activity (HT-29 [22]): inactive
